Results as given in ChEMBL document CHEMBL1122613, “A water-soluble cholesteryl-containing trisgalactoside: synthesis, properties, and use in directing lipid-containing particles to the liver” (J Med Chem, 1984).

Columns and labels:
[1] = [125I]- uptake in liver after perfusion on administration of 0.25 nmol of compound/ug of [125I]- LDL protein; assay type: ADME, tissue-based; conditions: rat
How it was run: (§1)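 Human LDL (d 1.019–1.063) was labeled with 125I. 20 μg LDL-protein was mixed with 0, 5 or 13 μg compound in water for 10 min at room temperature, then given iv to pentobarbital-anesthetized male rats. At 10 min, blood was taken by aortic puncture and the liver perfused via the portal vein (Ca2+-free Hanks, 14 mL/min, 8 min), then excised. Samples were γ-counted; results are % injected dose.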

[2] = [125I]- uptake in liver after perfusion on administration of 0 nmol of compound/ug of [125I]- LDL protein; assay type: ADME, tissue-based; conditions: rat; how it was run: as §1
[3] = system: Rattus norvegicus; assay: Amount of [125I]- remaining in blood 10 min after administration of 0 nmol of compound/ug of [125I]- LDL protein; assay type: ADME, organism-based; how it was run: as §1
[4] = system: Rattus norvegicus; assay: Amount of [125I]- remaining in blood 10 min after administration of 0.65 nmol of compound/ug of [125I]- LDL protein; assay type: ADME, organism-based; how it was run: as §1
[5] = [125I]- uptake in liver after perfusion on administration of 0.05 nmol of compound/ug of [125I]- LDL protein; assay type: ADME, tissue-based; conditions: rat
[6] = system: Rattus norvegicus; assay: Amount of [125I]- remaining in blood 10 min after administration of 0.25 nmol of compound/ug of [125I]- LDL protein; assay type: ADME, organism-based; how it was run: as §1
[7] = organism: Rattus norvegicus; assay: Amount of 14C remaining in blood 120 min after injection of 0 mol of [14C]- sucrose containing liposomes with compound; assay type: ADME, organism-based; conditions: 2 h
[8] = 14C uptake in liver after perfusion on administration of 0 mol of [14C]- sucrose containing liposomes with compound; assay type: ADME; conditions: rat
[9] = 14C uptake in liver after perfusion on administration of 0.1 mol of [14C]- sucrose containing liposomes with compound; assay type: ADME; conditions: rat
[10] = [125I]- uptake in liver after perfusion on administration of 0.65 nmol of compound/ug of [125I]- LDL protein in rats preinjected with Gal-N-Ac 110 mg; assay type: ADME, tissue-based; conditions: rat, in vivo
How it was run: (§2)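 110 mg 2-acetamido-2-deoxygalacto- or -glucopyranose was injected iv 1 min before the 125I-LDL, which had been preincubated 10 min at room temperature with compound (13 μg per 20 μg LDL-protein). Rats were pentobarbital-anesthetized males. Blood was taken at 10 min, and the liver was perfused with Ca2+-free Hanks and excised. Samples were γ-counted; blood totals assume 4 mL serum/100 g body weight; values are % injected dose.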

[11] = system: Rattus norvegicus; assay: Amount of [125I]- remaining in blood 10 min after administration of 0.65 nmol of compound/ug of [125I]- LDL protein in rats preinjected with Gal-N-Ac 110 mg; assay type: ADME, organism-based; conditions: in vivo; how it was run: as §2
[12] = organism: Rattus norvegicus; assay: Amount of 14C remaining in blood 120 min after injection of 0.1 mol of [14C]- sucrose containing liposomes with compound; assay type: ADME, organism-based; conditions: 2 h
[13] = system: Rattus norvegicus; assay: Amount of [125I]- remaining in blood 10 min after administration of 0.65 nmol of compound/ug of [125I]- LDL protein in rat preinjected with Glc-N-Ac 110 mg; assay type: ADME, organism-based; conditions: in vivo; how it was run: as §2
[14] = system: Rattus norvegicus; assay: Amount of [125I]- remaining in blood 10 min after administration of 0.05 nmol of compound/ug of [125I]- LDL protein; assay type: ADME, organism-based
[15] = [125I]- uptake in liver after perfusion on administration of 0.65 nmol of compound/ug of [125I]- LDL protein in rats preinjected with Glc-N-Ac 110 mg; assay type: ADME, tissue-based; conditions: rat, in vivo; how it was run: as §2
[16] = [125I]- uptake in liver after perfusion on administration of 0.65 nmol of compound/ug of [125I]- LDL protein; assay type: ADME, tissue-based; conditions: rat; how it was run: as §1

## CC(C)CCC[C@@H](C)[C@H]1CC[C@H]2[C@@H]3CC=C4C[C@@H](OC(=O)CCC(=O)NCC(=O)NC(CO[C@@H]5O[C@H](CO)[C@H](O)[C@H](O)[C@H]5O)(CO[C@@H]5O[C@H](CO)[C@H](O)[C@H](O)[C@H]5O)CO[C@@H]5O[C@H](CO)[C@H](O)[C@H](O)[C@H]5O)CC[C@]4(C)[C@H]3CC[C@]12C
[1]
  Activity: 33%
[2]
  Activity: 1.9%
[3]
  Activity: 97%
[4]
  Activity: 23%
[5]
  Activity: 2%
[6]
  Activity: 57%
[7]
  Activity: 82%
[8]
  Activity: 3%
[9]
  Activity: 48%
[10]
  Activity: 3.2%
[11]
  Activity: 94%
[12]
  Activity: 48%
[13]
  Activity: 27%
[14]
  Activity: 96%
[15]
  Activity: 39%
[16]
  Activity: 41%
